“And” between values parts separate entries of the source, which are not always exact repeats. Equal entries are not always repeated. The source made the active and inactive calls. No cut-off for these calls is given here.
Legend:
[1] = biological target: Neuronal acetylcholine receptor; alpha4/beta4 (Rattus norvegicus, UniProt P09483+P12392); assay: Displacement of [3H]epibatidine from recombinant rat alpha-4-beta-4 nAChr in HEK293 cell line; type: cell-based
[2] = biological target: Neuronal acetylcholine receptor; alpha4/beta2 (Rattus norvegicus, UniProt P09483+P12390); assay: Displacement of [3H]epibatidine from rat recombinant alpha-4-beta-2 nAChR in HEK293 cell line; type: cell-based
[3] = Displacement of [3H]methyllycaconitine from chimeric alpha-7nAChR Y168A mutant/5HT3A receptor in tsA201 cells; type: cell-based, Homo sapiens
In short: (§1)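 tsA-201 cells transiently transfected with 4 µg WT or mutant α7/5-HT3A chimera and assayed 2 days later. Membranes washed twice at 50000g in 50 mM Tris-HCl pH 7.2. Incubated with 0.5 nM [3H]MLA and compound for 2.5 h at room temperature with shaking; nonspecific binding with 5 mM (S)-nicotine. PEI-soaked GF/C filtration, scintillation counting. Ki derived; duplicate, 3–7 experiments.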

[4] = biological target: T1, Neuronal acetylcholine receptor; alpha3/beta4 (Rattus norvegicus, UniProt P04757+P12392); assay: Displacement of [3H]epibatidine from recombinant rat alpha-3-beta-4 nAChr in HEK293 cell line; type: cell-based
[5] = Displacement of [3H]methyllycaconitine from chimeric alpha-7nAChR S148A mutant /5HT3A receptor in tsA201 cells; type: cell-based, Homo sapiens; in short: as §1
[6] = Displacement of [3H]methyllycaconitine from chimeric alpha7nAChR K145A mutant/5HT3A receptor in tsA201 cells; type: cell-based, Homo sapiens; in short: as §1
[7] = Antagonist activity at human alpha7nAChR Y93A mutant co-expressed with human Ric3 in tsA201 cells by FMP assay; type: functional, cell-based
[8] = Displacement of [3H]methyllycaconitine from chimeric alpha7nAChR Y195A mutant/5HT3A receptor in tsA201 cells; type: cell-based, Homo sapiens; in short: as §1
[9] = Antagonist activity at human alpha-7 nAChR Y195A mutant coexpressed with human Ric3 in tsA201 cells by FMP assay; type: functional, cell-based
[10] = biological target: T2, Neuronal acetylcholine receptor subunit alpha-7 (Homo sapiens, UniProt P36544); assay: Displacement of [3H]methyllycaconitine from human alpha-7 in tsA201 cells coexpressed with 5HT3A receptor; type: cell-based
Target sequence in this assay (P36544 whole entry): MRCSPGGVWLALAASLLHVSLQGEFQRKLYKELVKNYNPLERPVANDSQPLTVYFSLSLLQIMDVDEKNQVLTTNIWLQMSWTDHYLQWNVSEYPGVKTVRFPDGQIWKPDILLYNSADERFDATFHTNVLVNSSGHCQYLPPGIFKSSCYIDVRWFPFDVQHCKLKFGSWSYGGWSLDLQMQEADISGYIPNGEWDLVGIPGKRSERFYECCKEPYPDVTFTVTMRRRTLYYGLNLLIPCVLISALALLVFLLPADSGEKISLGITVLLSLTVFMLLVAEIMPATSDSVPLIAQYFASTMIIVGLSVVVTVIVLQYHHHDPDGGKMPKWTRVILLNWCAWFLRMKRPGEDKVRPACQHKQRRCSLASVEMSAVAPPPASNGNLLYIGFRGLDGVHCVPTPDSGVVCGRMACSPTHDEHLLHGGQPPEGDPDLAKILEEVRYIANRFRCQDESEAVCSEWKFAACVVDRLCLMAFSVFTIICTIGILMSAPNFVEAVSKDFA

[11] = biological target: T2, Neuronal acetylcholine receptor subunit alpha-7; assay: Displacement of [3H]methyllycaconitine from chimeric alpha7nAChR/5HT3A in tsA201 cells; type: cell-based
Target sequence in this assay (P36544 23-502 limits assumed): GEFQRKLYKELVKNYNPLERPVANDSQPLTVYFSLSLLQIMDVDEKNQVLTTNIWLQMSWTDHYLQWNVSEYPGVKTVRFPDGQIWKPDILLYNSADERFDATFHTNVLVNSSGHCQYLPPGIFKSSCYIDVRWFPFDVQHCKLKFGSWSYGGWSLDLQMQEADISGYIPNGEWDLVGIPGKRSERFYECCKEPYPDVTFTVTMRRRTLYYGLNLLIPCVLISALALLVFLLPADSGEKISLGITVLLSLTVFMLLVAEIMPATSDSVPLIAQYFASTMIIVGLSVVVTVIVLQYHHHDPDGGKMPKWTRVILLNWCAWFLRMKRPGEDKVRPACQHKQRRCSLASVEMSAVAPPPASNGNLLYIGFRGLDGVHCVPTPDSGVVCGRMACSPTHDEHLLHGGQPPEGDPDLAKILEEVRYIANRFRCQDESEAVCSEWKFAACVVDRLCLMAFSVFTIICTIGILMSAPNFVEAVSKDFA

[12] = Displacement of [3H]methyllycaconitine from chimeric alpha7nAChR R79A mutant/5HT3A receptor R79A mutant in tsA201 cells; type: cell-based, Homo sapiens; in short: as §1
[13] = Displacement of [3H]methyllycaconitine from chimeric alpha-7nAChR W55A mutant /5HT3A receptor in tsA201 cells; type: cell-based, Homo sapiens; in short: as §1
[14] = Antagonist activity at human alpha-7 nAChR Y188A mutant coexpressed with human Ric3 in tsA201 cells by FMP assay; type: functional, cell-based
[15] = biological target: T3, 5-hydroxytryptamine receptor 3A (Homo sapiens, UniProt P46098); assay: Antagonist activity at human 5HT3A receptor expressed in HEK293 cells by FMP assay; type: functional, cell-based
T3 sequence (P46098 whole entry): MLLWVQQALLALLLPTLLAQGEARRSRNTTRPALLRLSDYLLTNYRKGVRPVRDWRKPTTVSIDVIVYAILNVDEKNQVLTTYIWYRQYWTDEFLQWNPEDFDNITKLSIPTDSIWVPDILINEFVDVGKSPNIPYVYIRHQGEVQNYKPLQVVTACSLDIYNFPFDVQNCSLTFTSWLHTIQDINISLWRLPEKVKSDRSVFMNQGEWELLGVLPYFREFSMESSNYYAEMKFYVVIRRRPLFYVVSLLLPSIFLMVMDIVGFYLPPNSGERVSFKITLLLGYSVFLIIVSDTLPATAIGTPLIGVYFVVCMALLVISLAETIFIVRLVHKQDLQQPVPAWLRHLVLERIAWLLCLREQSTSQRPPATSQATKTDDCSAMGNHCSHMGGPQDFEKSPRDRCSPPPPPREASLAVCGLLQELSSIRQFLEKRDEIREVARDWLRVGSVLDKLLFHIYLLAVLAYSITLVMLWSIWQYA

tsA201 [16] = assay: Displacement of [3H]methyllycaconitine from chimeric alpha-7nAChR W55A/Y195A mutant /5HT3A receptor in tsA201 cells; type: cell-based; details: Homo sapiens; in short: as §1
tsA201 [17] = assay: Displacement of [3H]methyllycaconitine from chimeric alpha-7nAChR Y93A mutant/5HT3A receptor in tsA201 cells; type: cell-based; details: Homo sapiens; in short: as §1
[18] = Displacement of [3H]methyllycaconitine from chimeric alpha7nAChR W55Y mutant/5HT3A receptor in tsA201 cells; type: cell-based, Homo sapiens; in short: as §1
[19] = biological target: T1, Neuronal acetylcholine receptor; alpha3/beta4; assay: Antagonist activity at rat alpha3beta4 nAChR expressed in HEK293 cells by FMP assay; type: functional, cell-based, Homo sapiens
[20] = Displacement of [3H]methyllycaconitine from chimeric alpha-7nAChR S150A mutant/5HT3A receptor in tsA201 cells; type: cell-based, Homo sapiens; in short: as §1
[21] = Displacement of [3H]methyllycaconitine from chimeric alpha-7nAChR D197A mutant/5HT3A receptor in tsA201 cells; type: cell-based, Homo sapiens; in short: as §1
tsA201 [22] = assay: Displacement of [3H]methyllycaconitine from chimeric alpha-7nAChR Y188A mutant/5-HT3A receptor in tsA201 cells; type: cell-based; details: Homo sapiens; in short: as §1
cells = type: functional, cell-based; details: Homo sapiens, HEK293
[23] = Antagonist activity at human alpha7 nAChR W149Y mutant co-expressed with human Ric3 in tsA201 cells by FMP assay; type: functional, cell-based
[24] = biological target: T2, Neuronal acetylcholine receptor subunit alpha-7
Target sequence in this assay (P36544 whole entry): as the sequence (P36544 whole entry) above

[25] = Displacement of [3H]methyllycaconitine from chimeric alpha-7nAChR N107A mutant/5HT3A receptor in tsA201 cells; type: cell-based, Homo sapiens; in short: as §1
[26] = biological target: T3, 5-hydroxytryptamine receptor 3A; assay: Displacement of [3H]GR65630 from human 5HT3A receptor in HEK293 cells; type: cell-based
tsA201 [27] = assay: Displacement of [3H]methyllycaconitine from chimeric alpha-7nAChR W149A mutant/5HT3A receptor in tsA201 cells; type: cell-based; details: Homo sapiens; in short: as §1
tsA201 [28] = assay: Displacement of [3H]methyllycaconitine from chimeric alpha-7nAChR W149Y mutant/5HT3A receptor W149Y mutant in tsA201 cells; type: cell-based; details: Homo sapiens; in short: as §1

T1 sequence (P04757 whole entry): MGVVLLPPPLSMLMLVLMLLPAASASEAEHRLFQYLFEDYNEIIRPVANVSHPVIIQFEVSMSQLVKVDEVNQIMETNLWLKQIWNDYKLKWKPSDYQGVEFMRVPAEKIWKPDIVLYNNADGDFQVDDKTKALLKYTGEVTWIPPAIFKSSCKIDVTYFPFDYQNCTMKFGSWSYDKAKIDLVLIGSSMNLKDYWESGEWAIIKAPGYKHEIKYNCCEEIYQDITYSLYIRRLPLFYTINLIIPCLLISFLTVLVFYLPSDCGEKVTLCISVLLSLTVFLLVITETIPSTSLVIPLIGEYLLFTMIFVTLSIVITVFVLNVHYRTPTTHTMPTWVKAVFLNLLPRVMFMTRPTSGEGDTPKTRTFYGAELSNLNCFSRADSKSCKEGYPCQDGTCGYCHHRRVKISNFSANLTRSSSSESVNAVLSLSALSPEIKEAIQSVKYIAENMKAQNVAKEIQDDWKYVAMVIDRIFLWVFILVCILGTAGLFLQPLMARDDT
T1 sequence (P12392 whole entry): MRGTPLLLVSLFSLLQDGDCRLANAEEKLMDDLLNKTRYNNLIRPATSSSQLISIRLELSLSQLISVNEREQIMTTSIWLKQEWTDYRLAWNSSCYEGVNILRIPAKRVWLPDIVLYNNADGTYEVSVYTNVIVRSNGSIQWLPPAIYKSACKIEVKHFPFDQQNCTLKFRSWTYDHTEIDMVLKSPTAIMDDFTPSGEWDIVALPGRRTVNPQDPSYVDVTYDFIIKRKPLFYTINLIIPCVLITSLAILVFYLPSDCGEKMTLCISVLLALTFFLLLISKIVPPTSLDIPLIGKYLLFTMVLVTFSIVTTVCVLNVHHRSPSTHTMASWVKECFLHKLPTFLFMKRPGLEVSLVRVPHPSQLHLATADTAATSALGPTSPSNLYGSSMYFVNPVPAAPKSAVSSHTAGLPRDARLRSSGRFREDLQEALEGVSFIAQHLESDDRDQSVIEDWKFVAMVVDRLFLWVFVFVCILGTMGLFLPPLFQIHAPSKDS
Sequence of Neuronal acetylcholine receptor; alpha4/beta2 (P09483 whole entry): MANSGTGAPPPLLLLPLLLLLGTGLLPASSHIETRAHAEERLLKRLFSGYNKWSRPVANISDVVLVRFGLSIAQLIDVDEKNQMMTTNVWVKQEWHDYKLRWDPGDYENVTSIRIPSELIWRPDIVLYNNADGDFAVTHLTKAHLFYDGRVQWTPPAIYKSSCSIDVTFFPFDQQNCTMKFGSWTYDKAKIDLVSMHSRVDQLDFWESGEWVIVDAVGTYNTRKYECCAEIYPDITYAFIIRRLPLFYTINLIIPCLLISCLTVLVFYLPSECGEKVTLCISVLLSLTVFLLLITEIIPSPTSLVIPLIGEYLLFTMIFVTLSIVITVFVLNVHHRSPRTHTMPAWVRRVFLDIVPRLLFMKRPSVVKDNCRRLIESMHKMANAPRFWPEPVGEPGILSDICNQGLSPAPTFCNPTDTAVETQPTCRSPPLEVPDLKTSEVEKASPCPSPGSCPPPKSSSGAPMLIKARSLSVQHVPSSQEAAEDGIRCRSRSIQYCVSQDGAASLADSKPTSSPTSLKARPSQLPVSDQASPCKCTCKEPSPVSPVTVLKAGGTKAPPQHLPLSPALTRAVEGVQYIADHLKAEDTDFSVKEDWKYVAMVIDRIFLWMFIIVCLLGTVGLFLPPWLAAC
Sequence of Neuronal acetylcholine receptor; alpha4/beta2 (P12390 whole entry): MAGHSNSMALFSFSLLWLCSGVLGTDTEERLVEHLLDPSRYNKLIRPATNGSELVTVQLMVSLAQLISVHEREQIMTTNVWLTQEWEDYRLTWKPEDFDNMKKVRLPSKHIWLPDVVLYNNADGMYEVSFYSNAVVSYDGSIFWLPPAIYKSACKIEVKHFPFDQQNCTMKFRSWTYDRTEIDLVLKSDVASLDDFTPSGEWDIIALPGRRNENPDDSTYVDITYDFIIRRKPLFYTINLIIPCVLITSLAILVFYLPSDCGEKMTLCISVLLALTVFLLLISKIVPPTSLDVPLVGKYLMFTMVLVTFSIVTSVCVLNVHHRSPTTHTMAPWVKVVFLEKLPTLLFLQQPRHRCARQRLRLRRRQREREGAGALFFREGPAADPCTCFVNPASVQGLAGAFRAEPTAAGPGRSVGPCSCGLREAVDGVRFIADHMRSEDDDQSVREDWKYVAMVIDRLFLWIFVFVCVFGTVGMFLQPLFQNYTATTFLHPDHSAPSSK
Sequence of Neuronal acetylcholine receptor; alpha4/beta4 (P09483 whole entry): as the sequence (P09483 whole entry) above
Sequence of Neuronal acetylcholine receptor; alpha4/beta4 (P12392 whole entry): as the sequence (P12392 whole entry) above

Q: Which results are given for `O=[N+]([O-])c1ccc(C[N+]23CC[C@@H]4[C@@H]5[C@@H]6[C@@H](OCC=C(C2)[C@@H]6C[C@@H]43)N2c3ccccc3[C@@]34CC[N+]6(Cc7ccc([N+](=O)[O-])cc7)CC7=CCO[C@H]([C@@H]([C@H]23)[C@H]7C[C@@H]46)N5c2ccccc2)cc1.[Br-].[Br-]` (stereo partly specified)?
A: Ki [1]: > 100000 nM; pKi ([1]; hek293): < 4; pKi ([2]; hek293): < 4; Ki ([2]; read-out: Ki): > 100000 nM; Ki [3]: 34 nM; pKi [3]: 7.47; Ki [4]: > 100000 nM; pKi ([4]; hek293): < 4; Ki [5]: 160 nM; pKi [5]: 6.8; Ki [6]: 28 nM; pKi [6]: 7.56; IC50 ([7]; read-out: IC50): 19000 nM; IC50 ([7]; read-out: pIC50 (converted)): 19500 nM; Ki [8]: 740 nM; pKi [8]: 6.13; IC50 ([9]; read-out: IC50): 25000 nM; IC50 ([9]; read-out: pIC50 (converted)): 25100 nM; Ki ([10]; read-out: Ki): 22 nM; Ki ([10]; read-out: pKi (converted)): 20 nM; Ki [11]: 18 nM; pKi [11]: 7.74; Ki [12]: 32 nM; pKi [12]: 7.5; Ki [13]: 130 nM; pKi [13]: 6.89; IC50 ([14]; read-out: IC50): 15000 nM; IC50 ([14]; read-out: pIC50 (converted)): 15500 nM; pIC50 ([15]; hek293): < 4; IC50 ([15]; read-out: IC50): > 100000 nM; Activity (tsA201 [16]): inactive; Activity (tsA201 [17]): inactive; Ki [18]: 37 nM; pKi [18]: 7.43; pIC50 ([19]; hek293): < 4; IC50 ([19]; read-out: IC50): > 100000 nM; Ki [20]: 35 nM; pKi [20]: 7.45; Ki [21]: 31 nM; pKi [21]: 7.51; Activity (tsA201 [22]): inactive; IC50 (cells; read-out: IC50): > 100000 nM; IC50 (cells; read-out: pIC50 (converted)): > 100000 nM; IC50 ([23]; read-out: IC50): 1200 nM; IC50 ([23]; read-out: pIC50 (converted)): 1170 nM; IC50 [24]: 360 nM and 363 nM; Ki [25]: 17 nM; pKi [25]: 7.76; Ki [26]: 23000 nM; Activity (tsA201 [27]): inactive; Activity (tsA201 [28]): inactive

From ChEMBL document CHEMBL1148788 (J Med Chem, 2007)
